# Published values gathered from unrelated publications.
# Protocols differ between the studies behind these lines.
# Target: Eukaryotic elongation factor 2 kinase (EEF2K, Homo sapiens, UniProt O00418)
SMILES,read-out,action,technique,cells,tested at,measurement,result
COc1cc(Nc2cnc(C#N)c(O[C@H](C)CN(C)C)n2)ncc1-c1cnn(C)c1,enzyme activity,inhibitor,radiometric,,10 µM,remaining activity,87%
CCN(CC)CCNC(=O)c1c(C)[nH]c(/C=C2\C(=O)Nc3ccc(F)cc32)c1C,enzyme activity,inhibitor,,,10 µM,inhibition,-4%
CC/C(=N\NC(=O)NCc1cccc(O)c1)c1ccc(O)c(C)c1O,enzyme activity,inhibitor,,,0.1 µM,inhibition,1.1%
FC(F)(F)Oc1cccc(-c2cnc3ccc(-c4ccncc4)nn23)c1,enzyme activity,inhibitor,radiometric,,5 µM,activity vs control,98%
CCCS(=O)(=O)Nc1ccc(F)c(C(=O)c2c[nH]c3ncc(-c4ccc(Cl)cc4)cc23)c1F,enzyme activity,inhibitor,,,1 µM,inhibition,< 10%
CN1CC(Oc2cnc(C#N)cc2-c2ccn3nc(NC(=O)C4CC4)cc3c2)C1,enzyme activity,inhibitor,,,1 µM,inhibition,9%
CCN1CCN(Cc2ccc(NC(=O)c3ccc(C)c(Oc4ccnc5[nH]ccc45)c3)cc2C(F)(F)F)CC1,target engagement in cells,inhibitor,chemoproteomics,A-375,0.5 µM,inhibition,0.084%
Cn1c2c(Cl)c(Cl)ccc2c2cc[nH]c(=O)c21,thermal stability,,DSF,,10 µM,ΔTm,-0.3 °C
Cn1c(=O)n(-c2ccc(C(C)(C)C#N)cc2)c2c3cc(-c4cnc5ccccc5c4)ccc3ncc21,enzyme activity,inhibitor,,,10 µM,remaining activity,110%
Cc1ccc(Nc2nccc(N(C)c3ccc4c(C)n(C)nc4c3)n2)cc1S(N)(=O)=O,enzyme activity,inhibitor,,,0.3 µM,inhibition,-7%
CCN1CCN(Cc2ccc(NC(=O)c3ccc(C)c(/C=C/c4cnc5[nH]ccc5c4OC)c3)cc2C(F)(F)F)CC1,target engagement in cells,inhibitor,chemoproteomics,A-375,0.5 µM,inhibition,-21.7%
Nc1nc(Nc2ccccc2)sc1C(=O)c1c(F)cccc1F,enzyme activity,inhibitor,,,10 µM,remaining activity,95%
Cn1c2c(c3ccc(Cl)c(Cl)c31)C(C#N)C1(CCCC1)NC2=O (stereo not shown),thermal stability,,DSF,,10 µM,ΔTm,0 °C
Cc1cnc(NC2CCOCC2)nc1-n1cnc(C(=O)NC(CN)c2cc(F)cc(Cl)c2)c1 (stereo not shown),enzyme activity,inhibitor,radiometric,,1 µM,remaining activity,108%
CCCOc1ccc(OC)c(F)c1C(=O)c1ccc(C(=O)N[C@@H]2CNC[C@H]2NC(=O)c2ccc3[nH]ncc3c2)cc1,enzyme activity,inhibitor,,,10 µM,remaining activity,128%
CC1(C)NC(=O)c2[nH]c3c(Cl)c(Cl)ccc3c2C1C#N (stereo not shown),thermal stability,,DSF,,10 µM,ΔTm,-0.3 °C
